Measurements: ChEMBL document CHEMBL3286362, “Farnesyltransferase inhibitors: CAAX mimetics based on different biaryl scaffolds” (Bioorg Med Chem Lett, 2014)
Calls of active or inactive are those of the source. No cut-off for these calls is given here.

Target: T1, Protein farnesyltransferase (Homo sapiens, UniProt P49354+P49356)
Experiment: Inhibition of recombinant FTase (unknown origin) at 20 uM by spectrofluorimetric analysis relative to control
Assay type: protein-complex assay
Procedure, shortened: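 Fluorescence-based FTase activity assay; free acids screened at a single 20 µM concentration and percent inhibition determined.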

inhibition	SMILES
0%	CSCC[C@H](NC(=O)c1ccc(NC(=O)Cc2csc(N)n2)cc1-c1cncc2ccccc12)C(=O)O
90.4%	CSCC[C@H](NC(=O)c1ccc(NC(=O)Cc2csc(N)n2)cc1-c1cccc2ccccc12)C(=O)O
96.6%	CSCC[C@H](NC(=O)c1ccc(OCC2COc3ccccc3O2)cc1-c1ccsc1)C(=O)O (stereo not given in full)
41.7%	CSCC[C@H](NC(=O)c1ccc(OCC2COc3ccccc3O2)cc1-c1cccc2ccccc12)C(=O)O (stereo not given in full)
48.7%	CSCC[C@H](NC(=O)c1ccc(OCC2COc3ccccc3O2)cc1-c1ccoc1)C(=O)O (stereo not given in full)
98.7%	CSCC[C@H](NC(=O)c1ccc(NC(=O)Cc2csc(N)n2)cc1-c1ccoc1)C(=O)O
20.9%	CSCC[C@H](NC(=O)c1ccc(NC(=O)Cc2csc(N)n2)cc1-c1ccsc1)C(=O)O
51.5%	CSCC[C@H](NC(=O)c1ccc(OCC2COc3ccccc3O2)cc1-c1ccco1)C(=O)O (stereo not given in full)
15.4%	CSCC[C@H](NC(=O)c1ccc(NC(=O)Cc2csc(N)n2)cc1-c1ccco1)C(=O)O
14.5%	CSCC[C@H](NC(=O)c1ccc(OCC2COc3ccccc3O2)cc1-c1cncc2ccccc12)C(=O)O (stereo not given in full)
53.8%	CSCC[C@H](NC(=O)c1ccc(NC(=O)Cc2csc(N)n2)cc1-c1cccs1)C(=O)O
90%	CSCC[C@H](NC(=O)c1ccc(OCC2COc3ccccc3O2)cc1-c1cccs1)C(=O)O (stereo not given in full)

Target: T1, Protein farnesyltransferase
Experiment: Inhibition of recombinant FTase (unknown origin) by spectrofluorimetric analysis
Assay type: protein-complex assay

IC50	SMILES
5 µM	CSCC[C@H](NC(=O)c1ccc(OCC2COc3ccccc3O2)cc1-c1ccsc1)C(=O)O (stereo not given in full)
2.8 µM	CSCC[C@H](NC(=O)c1ccc(NC(=O)Cc2csc(N)n2)cc1-c1ccoc1)C(=O)O

Tested on: not listed separately
Experiment: (§1) Growth inhibition of RASMC after 72 hrs by Coulter counting analysis
Assay type: functional, Rattus norvegicus
Procedure, shortened: (§2)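 Proliferation of cultured rat aortic smooth muscle cells, with test agents given as isopropyl esters to aid membrane permeability; IC50 values derived.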

SMILES	IC50
CSCC[C@H](NC(=O)c1ccc(NC(=O)Cc2csc(N)n2)cc1-c1ccco1)C(=O)OC(C)C	110 µM
CSCC[C@H](NC(=O)c1ccc(NC(=O)Cc2csc(N)n2)cc1-c1cncc2ccccc12)C(=O)OC(C)C	252 µM
CSCC[C@H](NC(=O)c1ccc(OCC2COc3ccccc3O2)cc1-c1cccs1)C(=O)OC(C)C (stereo not given in full)	81 µM
CSCC[C@H](NC(=O)c1ccc(NC(=O)Cc2csc(N)n2)cc1-c1ccoc1)C(=O)OC(C)C	259 µM
CSCC[C@H](NC(=O)c1ccc(OCC2COc3ccccc3O2)cc1-c1cccc2ccccc12)C(=O)OC(C)C (stereo not given in full)	155 µM
CSCC[C@H](NC(=O)c1ccc(OCC2COc3ccccc3O2)cc1-c1ccoc1)C(=O)OC(C)C (stereo not given in full)	61 µM
CSCC[C@H](NC(=O)c1ccc(NC(=O)Cc2csc(N)n2)cc1-c1cccc2ccccc12)C(=O)OC(C)C	81 µM
CSCC[C@H](NC(=O)c1ccc(NC(=O)Cc2csc(N)n2)cc1-c1ccsc1)C(=O)OC(C)C	123 µM
CSCC[C@H](NC(=O)c1ccc(OCC2COc3ccccc3O2)cc1-c1ccco1)C(=O)OC(C)C (stereo not given in full)	99 µM
CSCC[C@H](NC(=O)c1ccc(NC(=O)Cc2csc(N)n2)cc1-c1cccs1)C(=O)OC(C)C	200 µM

Species: Rattus norvegicus
Experiment: as §1
Assay type: functional
Procedure, shortened: as §2

SMILES	growth inhibition (GI)
CSCC[C@H](NC(=O)c1ccc(NC(=O)Cc2csc(N)n2)cc1-c1ccoc1)C(=O)OC(C)C	Dose-dependent effect
CSCC[C@H](NC(=O)c1ccc(OCC2COc3ccccc3O2)cc1-c1cncc2ccccc12)C(=O)OC(C)C (stereo not given in full)	inactive
CSCC[C@H](NC(=O)c1ccc(OCC2COc3ccccc3O2)cc1-c1ccsc1)C(=O)OC(C)C (stereo not given in full)	inactive

Tested on: not listed separately
Experiment: (§3) Inhibition of FTase-mediated RAS prenylation in RASMC after 72 hrs by Western blotting analysis
Set-up: species or system Rattus norvegicus
Procedure, shortened: (§4)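 Rat aortic SMCs incubated 72 h with 25 to 400 µM of test ester or without it, alongside simvastatin 2 µM as positive control. Total cell lysates were prepared and Ras prenylation was assessed by Western blot with anti-Ras antibody (clone RAS10).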

IC50	SMILES
100 µM	CSCC[C@H](NC(=O)c1ccc(NC(=O)Cc2csc(N)n2)cc1-c1ccoc1)C(=O)OC(C)C

Species: Rattus norvegicus
Experiment: as §3
Procedure, shortened: as §4

inhibition	SMILES
Dose-dependent effect	CSCC[C@H](NC(=O)c1ccc(NC(=O)Cc2csc(N)n2)cc1-c1ccoc1)C(=O)OC(C)C

Species: Rattus norvegicus
Experiment: Inhibition of FTase-mediated RAS prenylation in RASMC at 2 uM after 72 hrs by Western blotting analysis
Procedure, shortened: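 Rat aortic smooth muscle cells were incubated for 72 h with or without test ester (25–400 µM) or with the HMG-CoA reductase inhibitor simvastatin (2 µM) as positive control. Total cell lysates were then prepared and Ras prenylation was assessed by western blot using an anti-Ras antibody (clone RAS10).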

inhibition	SMILES
Active	CCC(C)(C)C(=O)O[C@H]1C[C@@H](C)C=C2C=C[C@H](C)[C@H](CC[C@@H]3C[C@@H](O)CC(=O)O3)[C@H]21
